Assay [1] in a line: inhibitors of TNFa-induced NFkB p65 translocation, primary screen, imaging, HUVEC, MLSMR starter and 10KST1 sets (AID 438;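 active = inhibition above 20% together with a positive visual image hit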;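 note: compound added about 3h40 before a 20 min TNFalpha stimulation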;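 for inhibition: signal is the nuclear over cytoplasmic p65 intensity ratio per well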). As to conditions: HUVEC TNFa-induced p65 nuclear translocation; cell count: measured here: nuclei count (cytotoxicity indicator), at 2.08 µM; inhibition: at 2 µM, stronger effect = higher value, 0% TNFa-plus-vehicle, 100% no-TNFa wells.
Assay [2] can be described thus: inhibitors of mutant huntingtin aggregation, primary screen, imaging, exon1htt(103Q)mCFP cells, high-content imaging (AID 483;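 active = visual image review flags a hit and inhibition of aggregation exceeds 20%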;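 note: compound exposure lasted 3 days before fixation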;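 for nuclei count: percent of the per-plate median nuclei count of sample wells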). As to conditions: exon1htt(103Q)mCFP cell line, aggregate imaging, at 2 µM; inhibition of aggregation: stronger effect = higher value; nuclei count: measured here: cell count, toxicity.
Assay [3] is described as follows: inhibitors of E-selectin induction by TNFa, primary screen, imaging, HUVEC, immunofluorescence, MLSMR starter and 10KST1 sets (AID 487;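 active = visually confirmed hit in the image check and inhibition above 20%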;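 for inhibition: signal is fraction of cell area covered by stained E-selectin grains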;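 for nuclei count: 100% = median nuclei count of all wells on the same plate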). The note with it: HUVEC TNFalpha-induced E-selectin immunofluorescence imaging, at 2 µM; inhibition: stronger effect = higher value; nuclei count: measured here: cell number, toxicity.
Assay [4] deals with Voltage-gated potassium channel subunit beta-2 (Rattus norvegicus) (UniProt P62483). In words: KvBeta enzyme negative modulators, primary screen, biochemical, NADPH fluorescence (AID 622;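 active = fluorescence slope higher than the sample average by over 3 SD, cut at about -0.22 in these data, passing the limit was not always enough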;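 note: slope of raw intensity against log time taken from 70 to 1610 s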). As to conditions: recombinant KvBeta, 4-cyanobenzaldehyde reduction, at 10 µM, stronger effect = higher value.
Assay [5] has the same target. In words: KvBeta positive modulators, primary screen, biochemical, NADPH fluorescence (AID 623;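 active = NADPH fluorescence slope more negative than the mean of all samples by about 3 SD, 99.7% confidence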;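 note: fluorescence intensity change per second fitted from 20 to 320 s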). As to conditions: Recombinant KvBeta, NADPH fluorescence decrease slope, 10 min; at 10 µM; stronger effect = lower value.
Assay [6] has as its target Muscarinic acetylcholine receptor M4 (Homo sapiens) (UniProt P08173). As to the kind of experiment: compounds altering M4/GIRK thallium flux, either direction, primary screen, M4 allosteric agonist project, cell-based, HEK293 M4/GIRK, BTC-AM (AID 625).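 Note: thallium influx through GIRK channels coupled to M4 in HEK293 cells with BTC-AM dye.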 The note with it: at 10 µM, actives lie on both sides. The procedure, abridged:
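Assay system: HEK293 cells with M4 receptor and GIRK channels / Controls: carbachol and DMSO controls / Schedule: 1 h dye loading, 2 min kinetic read / Technique: kinetic fluorescence with BTC-AM dye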

Assay [7] is described as follows: inhibitors of Sendai virus-induced IRF3 signaling, primary screen, TLR/RLR signaling modifier project, cell-based, Sendai virus stimulus, luciferase, 10K MLSCN set (AID 602276;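 active = inhibition at or above 50% at 10 µM; inactive = inhibition below 50%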;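 note: firefly luciferase from ISG56 promoter only with Renilla not read in this screen; 0% = Sendai virus plus DMSO and 100% = medium plus DMSO without virus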). As to conditions: HEK293 RL24 IRF3 luciferase reporter, at 10 µM, stronger effect = higher value. (Reporter assays use an easily measured gene product as a stand-in for the process of interest.)
Assay [8] can be described thus: inhibitors of poly I:C-induced TLR3 signaling, primary screen, cell-based, poly I:C stimulus, luciferase, 10K MLSCN set (AID 602277;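 active = inhibition of the reporter signal at or above 50%; inactive = inhibition below 50%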). The note with it: HEK293-TLR3 RL24 IRF3 luciferase reporter, at 10 µM, stronger effect = higher value.

Active and inactive are the calls of the source.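 Rule for the calls, unless noted: active = fluorescence slope after compound addition differing from the mean of all tested samples at 99.7% confidence, mostly higher but some lower; inactive = the rest.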

Muscarinic acetylcholine receptor M4 (Homo sapiens), sequence (P08173 whole entry, looked up): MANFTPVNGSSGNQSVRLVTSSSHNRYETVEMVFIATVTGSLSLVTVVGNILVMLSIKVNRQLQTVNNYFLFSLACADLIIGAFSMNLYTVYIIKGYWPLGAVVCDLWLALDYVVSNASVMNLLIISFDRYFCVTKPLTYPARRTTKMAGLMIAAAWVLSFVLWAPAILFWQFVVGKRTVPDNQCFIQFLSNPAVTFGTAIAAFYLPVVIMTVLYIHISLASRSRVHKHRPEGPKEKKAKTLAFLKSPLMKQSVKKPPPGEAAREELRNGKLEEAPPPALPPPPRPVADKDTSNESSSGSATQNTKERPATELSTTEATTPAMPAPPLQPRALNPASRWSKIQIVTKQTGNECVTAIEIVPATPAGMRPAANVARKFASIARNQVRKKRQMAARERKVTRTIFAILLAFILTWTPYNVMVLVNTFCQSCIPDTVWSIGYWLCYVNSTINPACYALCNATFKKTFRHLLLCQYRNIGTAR
Voltage-gated potassium channel subunit beta-2 (Rattus norvegicus), sequence (P62483 whole entry, looked up): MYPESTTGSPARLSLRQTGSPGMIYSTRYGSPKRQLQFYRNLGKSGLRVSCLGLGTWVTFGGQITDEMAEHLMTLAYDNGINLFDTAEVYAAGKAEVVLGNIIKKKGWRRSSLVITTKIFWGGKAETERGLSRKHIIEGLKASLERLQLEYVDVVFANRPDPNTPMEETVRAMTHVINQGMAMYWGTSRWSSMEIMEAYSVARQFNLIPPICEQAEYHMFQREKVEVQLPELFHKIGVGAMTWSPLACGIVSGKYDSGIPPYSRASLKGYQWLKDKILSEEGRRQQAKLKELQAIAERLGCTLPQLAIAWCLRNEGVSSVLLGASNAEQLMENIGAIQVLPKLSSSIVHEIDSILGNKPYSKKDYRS

For orientation: inhibition means the relative decrease from the control value, in per cent. On to `Cc1cc(C)c2oc(=O)cc(CN3CCOCC3)c2c1`, for which the cell count in assay [1] turned out to be 647. Moreover, the inhibition is 2% (inactive) in assay [1], -10.1% (inactive) in assay [3], 15.5% (inactive) in assay [7] and 25.5% (inactive) in assay [8]. Besides, the inhibition of aggregation in assay [2] is 4.4% (inactive). The results for the nuclei count in assay [2] and in assay [3] were 87.2% and 99.8%, respectively. The values for the fluorescence slope in assay [4] and in assay [6] were -0.551 (inactive) and 0.00519 (inactive), respectively. In addition, the NADPH fluorescence slope in assay [5] is 2.5e-06 (inactive).
For the molecule `CN(Cc1ccccc1)Cc1nc2c([nH]1)c(=O)[nH]c(=O)n2C`, the cell count in assay [1] was 276. The inhibition in assay [1] was 12.9% (inactive); in assay [3] it was 69.5% (active); in assay [7], 7.51% (inactive); in assay [8] it was 14.7% (inactive). The inhibition of aggregation in assay [2] is -1.6% (inactive). Besides, the values for the nuclei count in assay [2] and in assay [3] were 96% and 91.4%, respectively. Moreover, the fluorescence slope in assay [4] was -0.371 (inactive); in assay [6], 0.0061 (inactive). Moreover, in assay [5], the NADPH fluorescence slope was -0.000115 (inactive).
`COc1ccc(-c2cc(C(=O)NCCc3ccccc3)no2)cc1OC`: the cell count in assay [1] stood at 364. The inhibition in assay [1] was -23% (inactive); in assay [3], -58.5% (inactive); in assay [7], 7.88% (inactive); in assay [8], -6.93% (inactive). Further, the inhibition of aggregation in assay [2] is -2.1% (inactive). Further, the values for the nuclei count in assay [2] and in assay [3] were 98.3% and 105%, respectively. In addition, the fluorescence slope in assay [4] is -0.298 (inactive); in assay [6] it was 0.00599 (inactive). The NADPH fluorescence slope in assay [5] is -2.2e-05 (inactive).
Take `O=C(CSc1nc2ccccc2n1CC(=O)N1CCCC1)Nc1nccs1`: the cell count in assay [1] amounted to 676. Further, the inhibition was 1% (inactive) in assay [1], -3.7% (inactive) in assay [3], 2.67% (inactive) in assay [7] and 14% (inactive) in assay [8]. In assay [2], the inhibition of aggregation is -9.6% (inactive). For the same molecule, the nuclei count was found to be 99.7% in assay [2] and 131% in assay [3]. Further, the fluorescence slope in assay [4] is -0.484 (inactive); in assay [6], 0.00508 (inactive). The NADPH fluorescence slope in assay [5] is -0.000183 (inactive).
Take `Cc1cc(C)c2c(=O)[nH]c(=O)n(Cc3ccccc3)c2n1`: the cell count in assay [1] turned out to be 303. For the same molecule, the inhibition in assay [1] is 20% (inactive); in assay [3], 0.6% (inactive); in assay [7] it was 16.5% (inactive); in assay [8], 27.4% (inactive). The inhibition of aggregation in assay [2] is -9.7% (inactive). Also, the nuclei count in assay [2] turned out to be 114%; in assay [3], 103%. In addition, the fluorescence slope in assay [4] was -0.53 (inactive); in assay [6], 0.00637 (inactive). In addition, the NADPH fluorescence slope in assay [5] was 2.6e-05 (inactive).
As for `CCOc1ncccc1C(=O)OCC(=O)Nc1ncc(C(F)(F)F)cc1Cl`, in assay [1], the cell count came out at 474. In addition, the inhibition in assay [1] is -12.1% (inactive); in assay [3] it was -29% (inactive); in assay [7], 22.1% (inactive); in assay [8], 18% (inactive). Also, in assay [2], the inhibition of aggregation was -26.1% (inactive). Besides, the results for the nuclei count in assay [2] and in assay [3] were 80.7% and 108%, respectively. Also, the fluorescence slope in assay [4] is -0.588 (inactive); in assay [6] it was 0.00542 (inactive). The NADPH fluorescence slope in assay [5] is 2.6e-05 (inactive).
In the case of `C[C@H](NC(=O)Nc1ccccc1F)C(=O)O`, the cell count in assay [1] was found to be 294. The inhibition in assay [1] is -8.5% (inactive); in assay [3], -78.4% (inactive); in assay [7], 14.6% (inactive); in assay [8] it was 24.2% (inactive). Further, the inhibition of aggregation in assay [2] was 4.9% (inactive). The nuclei count in assay [2] is 86%; in assay [3] it was 138%. Besides, the figures for the fluorescence slope in assay [4] and in assay [6] were -0.602 (inactive) and 0.00462 (inactive), respectively. Moreover, the NADPH fluorescence slope in assay [5] was 5.1e-05 (inactive).
Turning to `CCN(C(=O)CN1CCN(c2ccccc2OC)CC1)c1c(N)n(Cc2ccccc2)c(=O)[nH]c1=O`, the cell count in assay [1] is 471. For the same molecule, the inhibition in assay [1] was 1.1% (inactive); in assay [3], -52.2% (inactive); in assay [7] it was 9.1% (inactive); in assay [8], 25.4% (inactive). The inhibition of aggregation in assay [2] is -18.1% (inactive). In addition, the nuclei count in assay [2] came out at 63.9%; in assay [3] it was 102%. The fluorescence slope in assay [4] was -0.424 (inactive); in assay [6], 0.00639 (inactive). Also, the NADPH fluorescence slope in assay [5] was -0.000102 (inactive).
Take `Cc1ccccc1CN1CCN(CC(=O)NCc2ccco2)C1=O`: in assay [1], the cell count came out at 395. The inhibition in assay [1] was -1.7% (inactive); in assay [3], -7.2% (inactive); in assay [7], 23.3% (inactive); in assay [8], 22.7% (inactive). For the same molecule, in assay [2], the inhibition of aggregation is -11.1% (inactive). Further, the nuclei count in assay [2] was 97.3%; in assay [3], 109%. The values for the fluorescence slope in assay [4] and in assay [6] were -0.511 (inactive) and 0.00663 (inactive), respectively. For the same molecule, the NADPH fluorescence slope in assay [5] is -0.000109 (inactive).
On to `CCOC(=O)c1sc(NC(=O)CSc2nnc(-c3ccco3)n2CC)c(C(=O)OCC)c1C`, for which the cell count in assay [1] worked out at 696. For the same molecule, the inhibition was -10.9% (inactive) in assay [1], -27.8% (inactive) in assay [3], -9.39% (inactive) in assay [7] and -38.2% (inactive) in assay [8]. Further, in assay [2], the inhibition of aggregation is -26.7% (inactive). For the same molecule, the nuclei count was 104% in assay [2] and 92.7% in assay [3]. The figures for the fluorescence slope in assay [4] and in assay [6] were -0.565 (inactive) and 0.00558 (inactive), respectively. In addition, the NADPH fluorescence slope in assay [5] was -3.7e-05 (inactive).
`COc1ccc(-c2noc(CN3C(=O)c4ccccc4C3=O)n2)cc1`: the cell count in assay [1] was 551. Moreover, the inhibition in assay [1] is 8.9% (inactive); in assay [3], -19.9% (inactive); in assay [7] it was 0.341% (inactive); in assay [8], -2.38% (inactive). In assay [2], the inhibition of aggregation is 4.4% (inactive). Besides, the nuclei count worked out at 90.5% in assay [2] and 108% in assay [3]. Further, the fluorescence slope in assay [4] is -0.551 (inactive); in assay [6], 0.00296 (inactive). Further, in assay [5], the NADPH fluorescence slope is -4.8e-05 (inactive).
As for `O=C(O)C1C2CCC(C2)C1C(=O)NCCCn1ccnc1` (centres undefined), the cell count in assay [1] came out at 486. The inhibition in assay [1] is 0% (inactive); in assay [3] it was 65.4% (active); in assay [7], -12.1% (inactive); in assay [8] it was -16.7% (inactive). Besides, the inhibition of aggregation in assay [2] is 18.3% (inactive). In addition, the nuclei count in assay [2] was determined as 72.3%; in assay [3] it was 65.1%. Also, the fluorescence slope is -0.491 (inactive) in assay [4] and 0.0041 (inactive) in assay [6]. Besides, the NADPH fluorescence slope in assay [5] is -8.2e-05 (inactive).
In the case of `COc1ccc(NC(=O)Nc2cc(C)ccc2OC)cc1`, the cell count in assay [1] came out at 217. The inhibition in assay [1] was 8.3% (inactive); in assay [3], -133% (inactive); in assay [7], -39.1% (inactive); in assay [8], -80.2% (inactive). Also, the inhibition of aggregation in assay [2] was -1.8% (inactive). In addition, the nuclei count is 98.6% in assay [2] and 120% in assay [3]. For the same molecule, the results for the fluorescence slope in assay [4] and in assay [6] were -0.422 (inactive) and 0.00547 (inactive), respectively. Also, the NADPH fluorescence slope in assay [5] was -0.00041 (inactive).
Turning to `COc1ccccc1CNC(=O)CCn1c(=O)[nH]c2ccsc2c1=O`, in assay [1], the cell count came out at 504. Moreover, the inhibition in assay [1] is 1.1% (inactive); in assay [3], 9.6% (inactive); in assay [7] it was 16.6% (inactive); in assay [8], -5.76% (inactive). In addition, the inhibition of aggregation in assay [2] was 6.6% (inactive). Further, the nuclei count in assay [2] was 111%; in assay [3] it was 110%. In addition, the fluorescence slope in assay [4] is -0.266 (inactive); in assay [6] it was 0.0062 (inactive). For the same molecule, the NADPH fluorescence slope in assay [5] was -3e-05 (inactive).

The values are drawn from PubChem BioAssay.
